Our source for the Lethality, Dead/total and IC50 values is ChEMBL document CHEMBL1125559, “Analogues of platelet activating factor. 7. Bis-aryl amide and bis-aryl urea receptor antagonists of PAF” (J Med Chem, 1992).

pIC50: −log10 of the molar value.

For series [1], the system named is Mus musculus. In words: Compound was evaluated for PAF-induced lethality in mouse (intraperitoneally at a dose of 1.0 mg/kg in saline 0.5 hr before lethal intravenous PAF challenge 75-150 mg/kg). Format: ADME, organism-based. More on the design: dose 1 mg/kg, route intraperitoneal. The conditions noted are these: in vivo. The procedure, abridged: (§1)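 Female Swiss-Webster mice (20-25 g) received test compound ip in saline (10 mL/Kg); controls got saline alone. The PAF dose was chosen daily from small pilot groups. Survival was scored at 1.5 h and recorded as dead/total.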

Series [2] relates to Mus musculus. In words: Compound was evaluated for PAF-induced lethality in mouse (intraperitoneally at a dose of 1.0 mg/kg in saline 0.5 hr before lethal intravenous PAF challenge 75-150 mg/kg); 16/27. The class given is ADME, organism-based. More on the design: dose 1 mg/kg. Conditions: in vivo. The procedure, abridged:
as §1

A further series is filed under the species Oryctolagus cuniculus. Briefly: Concentration required to inhibit PAF (5*10e-8 M) induced platelet aggregation in rabbit platelet rich plasma(PRP) by 50%. Format: functional, organism-based. The procedure, abridged:
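Rabbit PRP came from blood spun at 800 rpm for 15 min at room temperature, with platelet counts of 350 000–550 000/µL. PRP was equilibrated 1–2 min at 37 °C in an aggregometer. It was preincubated 5 min with test compound (final 10^-8 to 10^-5 M; methanol stock diluted in saline) or saline, then challenged with L-C16-PAF. IC50 was taken from concentration–response curves of aggregation magnitude and averaged over separate determinations.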

The subject of series [3] is Mus musculus. In words: Compound was evaluated for PAF-induced lethality in mouse (intraperitoneally at a dose of 1.0 mg/kg in saline 0.5 hr before lethal intravenous PAF challenge 75-150 mg/kg); 8/12. Format: ADME, organism-based. More on the design: dose 1 mg/kg, route intravenous. The conditions noted are these: in vivo. The gist of the method: as §1

Consider `CCCCCCCCCCCCCCOc1ccc(OC)cc1CN(C(C)=O)c1cccc(C[n+]2csc(C)c2)c1.[Br-]`, for which the Lethality in the series with Mus musculus [1] is recorded as 59%. The molecule also had a Dead/total with Mus musculus [2] of 16. Further, in the series listed under Oryctolagus cuniculus, the negative logarithm of the IC50 (pIC50) is 6.49.

For `CCCCCCCCCCCCCCOc1ccc(CC(=O)Nc2ccc(C[n+]3csc(C)c3)cc2)cc1.[Br-]`, the Lethality in the series on Mus musculus [1] was 80%. Also, the Dead/total in the series on Mus musculus [3] was found to be 8. The pIC50 in the series filed under Oryctolagus cuniculus was 6.22.

As usually defined, the pIC50 is the IC50 on a negative log10 scale, so that one unit is a factor of ten. Low values mean a large IC50, high ones a small IC50.
